In PMC3517215 (Journal of medicinal chemistry, 2011):
Several values for one entry are separate records, joined by “and”; a condition that tells them apart may be missing. Equal entries are not always repeated. Each block holds one molecule with its values, some of them ahead of it.

Target: T1, human sEH (Homo sapiens, UniProt P34913)
T1 sequence (P34913 1-555): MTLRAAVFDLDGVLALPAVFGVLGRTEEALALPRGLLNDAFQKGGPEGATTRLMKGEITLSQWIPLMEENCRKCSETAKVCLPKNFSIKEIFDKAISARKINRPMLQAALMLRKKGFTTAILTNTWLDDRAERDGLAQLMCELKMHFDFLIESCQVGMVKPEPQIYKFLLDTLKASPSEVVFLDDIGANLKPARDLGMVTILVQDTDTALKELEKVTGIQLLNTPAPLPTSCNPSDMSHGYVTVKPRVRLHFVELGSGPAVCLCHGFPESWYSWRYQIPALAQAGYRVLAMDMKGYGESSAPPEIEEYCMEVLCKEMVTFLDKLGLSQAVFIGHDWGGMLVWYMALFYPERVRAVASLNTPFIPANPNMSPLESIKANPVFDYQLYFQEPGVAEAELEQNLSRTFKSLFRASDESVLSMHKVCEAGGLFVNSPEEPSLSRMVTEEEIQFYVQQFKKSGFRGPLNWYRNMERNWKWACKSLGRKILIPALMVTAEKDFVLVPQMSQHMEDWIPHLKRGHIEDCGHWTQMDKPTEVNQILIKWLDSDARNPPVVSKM
Assay: Human sEH inhibition, fluorescent assay with CMNPC substrate
Type: biochemical
Procedure, shortened: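 Recombinant human sEH from baculovirus-infected Sf9 cells, purified by His-tag affinity, TEV cleavage and anion exchange. Enzyme (1 nM) preincubated 10 min with test compound (DMSO) in 25 mM Bis-Tris/HCl pH 7.0 at 30 °C, then CMNPC added (5 μM). 6-Methoxy-2-naphthaldehyde fluorescence (ex 330/em 465 nm) read over 10 min. IC50 by regression of ≥6 points (≥3 linear); mean of three runs.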

Structure (SMILES): O=C(NCCCc1ccccc1)C1CCC(C(F)(F)F)CC1 (stereo not shown) [Compound 8]
- fold improvement over the non-substituted derivatives (4–7): 3.5–15 fold

Structure (SMILES): O=C(NCCCc1ccccc1)C1CCc2ccccc2C1 (stereo not shown) [Compound 20]
- fold improvement in inhibition potency relative to compound 19: 3 fold

Structure (SMILES): O=C(NCCCc1ccccc1)C1CC=CCC1 (stereo not shown) [Compound 7]
- fold improvement in inhibition relative to compounds 4 or 5: > 5 fold

Structure (SMILES): O=C(NCCc1ccccc1)C12CC3CC(CC(C3)C1)C2 [Compound 25]
- fold decrease in inhibition potency relative to compound 19: 4–6 fold

Structure (SMILES): O=C(NCCCCc1ccccc1)C12CC3CC(CC(C3)C1)C2 [Compound 26]
- fold decrease in inhibition potency relative to compound 19: 4–6 fold

Structure (SMILES): CC(C)(C)C1CCC(C(=O)NCCCc2ccccc2)CC1 (stereo not shown) [Compound 9]
- fold improvement over the non-substituted derivatives (4–7): 3.5–15 fold

Structure (SMILES): O=C(NCCCc1ccccc1)C1CCCCC1 [Compound 6]
- fold improvement in inhibition relative to compounds 4 or 5: > 5 fold

Next, values leading:

- fold loss in inhibition potency relative to compound 29: > 7 fold
Structure (SMILES): COC(=O)c1ccc(CCNC(=O)C23CC4CC(CC(C4)C2)C3)cc1 [Compound 30]

- fold less potent compared to compound 32: 3 fold
Structure (SMILES): COC(=O)c1ccc(CNC(=O)c2ccc3ccccc3c2)cc1 [Compound 33]

- fold better inhibition in comparison with compound 28: > 10 fold
Structure (SMILES): CCOC(=O)c1ccc(NC(=O)C23CC4CC(CC(C4)C2)C3)cc1 [Compound 27]

- fold better inhibition than compound 27: ~10 fold
Structure (SMILES): COC(=O)c1ccc(CNC(=O)C23CC4CC(CC(C4)C2)C3)cc1 [Compound 29]

- fold loss in inhibition potency relative to compound 29: 7 fold and > 7 fold
Structure (SMILES): COC(=O)c1ccc2cc(NC(=O)C34CC5CC(CC(C5)C3)C4)ccc2c1 [Compound 31, methyl 6-(1-adamantanecarboxamido)naphthalene-2-carboxylate]

- fold improvement relative to compound 29: 5 fold
Structure (SMILES): COC(=O)c1ccc(CNC(=O)C2CCc3ccccc3C2)cc1 (stereo not shown) [Compound 32, methyl 4-((1,2,3,4-tetrahydronaphthalene-2-carboxamido)methyl)benzoate]
